# Assay results reported in ChEMBL document CHEMBL4689842, “EUbOPEN Chemogenomics Library wave 1” (2021).
# Test system: U2OS
# Assay: Multiplex assay against U2OS
# Assay type: toxicity, cell-based
# Conditions: human
# Summary of the method: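 Live cells were stained at seeding with Hoechst33342, BioTracker Green Microtubule Cytoskeleton Dye, MitoTracker Red and Annexin V Alexa Fluor 680. Following compound addition, they were imaged on a CQ1 microscope at 37°C and 5% CO2 and gated by CellPathfinder machine learning into Hoechst high-intensity objects or normal cells, with normal cells split into healthy, pyknosed or fragmented nuclei and pyknosed cells into mitotic or apoptotic. Tubulin, mitochondrial-mass and membrane-permeability phenotypes are per cents of healthy-nucleus cells.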
# [1] = 12 h, 1 µM, compound concentration 1 uM, replicate 1
# [2] = 12 h, 1 µM, compound concentration 1 uM, replicate 2
# [3] = 12 h, 10 µM, compound concentration 10 uM, replicate 1
# [4] = 12 h, 10 µM, compound concentration 10 uM, replicate 2
# [5] = 24 h, 1 µM, compound concentration 1 uM, replicate 1
# [6] = 24 h, 1 µM, compound concentration 1 uM, replicate 2
# [7] = 24 h, 10 µM, compound concentration 10 uM, replicate 1
# [8] = 24 h, 10 µM, compound concentration 10 uM, replicate 2
# [9] = 48 h, 1 µM, compound concentration 1 uM, replicate 1
# [10] = 48 h, 1 µM, compound concentration 1 uM, replicate 2
# [11] = 48 h, 10 µM, compound concentration 10 uM, replicate 1
# [12] = 48 h, 10 µM, compound concentration 10 uM, replicate 2
smiles,measurement,setting,value
COc1cc(N2CCN(C)CC2)ccc1Nc1ncc2c(n1)N(C)c1ccccc1C(=O)N2C,Population Apoptotic (%),[1],33%
same,Population Fragmented Nuclei (%),[1],12%
same,Population Healthy Nuclei (%),[1],72%
same,Population Hoechst High Intensity Objects (%),[1],6%
same,Population Membrane Permeable-Phenotype (%),[1],6%
same,Population Mitochondria Different-Phenotype (%),[1],25%
same,Population Mitotic Cells (%),[1],66%
same,Population Normal (%),[1],93%
same,Population Pyknosed Nuclei (%),[1],14%
same,Population Tubulin-Different-Phenotype (%),[1],17%
same,Total Cell Count,[1],199
same,Population Apoptotic (%),[2],40%
same,Population Fragmented Nuclei (%),[2],5%
same,Population Healthy Nuclei (%),[2],82%
same,Population Hoechst High Intensity Objects (%),[2],4%
same,Population Membrane Permeable-Phenotype (%),[2],9%
same,Population Mitochondria Different-Phenotype (%),[2],21%
same,Population Mitotic Cells (%),[2],60%
same,Population Normal (%),[2],95%
same,Population Pyknosed Nuclei (%),[2],12%
same,Population Tubulin-Different-Phenotype (%),[2],15%
same,Total Cell Count,[2],104
same,Population Apoptotic (%),[3],60%
same,Population Fragmented Nuclei (%),[3],11%
same,Population Healthy Nuclei (%),[3],66%
same,Population Hoechst High Intensity Objects (%),[3],7%
same,Population Membrane Permeable-Phenotype (%),[3],22%
same,Population Mitochondria Different-Phenotype (%),[3],96%
same,Population Mitotic Cells (%),[3],39%
same,Population Normal (%),[3],92%
same,Population Pyknosed Nuclei (%),[3],21%
same,Population Tubulin-Different-Phenotype (%),[3],99%
same,Total Cell Count,[3],177
same,Population Apoptotic (%),[4],66%
same,Population Fragmented Nuclei (%),[4],15%
same,Population Healthy Nuclei (%),[4],61%
same,Population Hoechst High Intensity Objects (%),[4],5%
same,Population Membrane Permeable-Phenotype (%),[4],21%
same,Population Mitotic Cells (%),[4],33%
same,Population Normal (%),[4],94%
same,Population Pyknosed Nuclei (%),[4],23%
same,Population Tubulin-Different-Phenotype (%),[4],100%
same,Total Cell Count,[4],42
same,Population Apoptotic (%),[5],29%
same,Population Fragmented Nuclei (%),[5],11%
same,Population Hoechst High Intensity Objects (%),[5],5%
same,Population Membrane Permeable-Phenotype (%),[5],3%
same,Population Mitochondria Different-Phenotype (%),[5],8%
same,Population Mitotic Cells (%),[5],70%
same,Population Normal (%),[5],94%
same,Population Pyknosed Nuclei (%),[5],12%
same,Population Tubulin-Different-Phenotype (%),[5],8%
same,Total Cell Count,[5],187
same,Population Apoptotic (%),[6],50%
same,Population Fragmented Nuclei (%),[6],9%
same,Population Healthy Nuclei (%),[6],75%
same,Population Hoechst High Intensity Objects (%),[6],6%
same,Population Membrane Permeable-Phenotype (%),[6],6%
same,Population Mitochondria Different-Phenotype (%),[6],12%
same,Population Mitotic Cells (%),[6],50%
same,Population Normal (%),[6],93%
same,Population Pyknosed Nuclei (%),[6],14%
same,Population Tubulin-Different-Phenotype (%),[6],6%
same,Total Cell Count,[6],101
same,Population Apoptotic (%),[7],69%
same,Population Fragmented Nuclei (%),[7],18%
same,Population Healthy Nuclei (%),[7],50%
same,Population Hoechst High Intensity Objects (%),[7],7%
same,Population Membrane Permeable-Phenotype (%),[7],19%
same,Population Mitochondria Different-Phenotype (%),[7],94%
same,Population Mitotic Cells (%),[7],30%
same,Population Normal (%),[7],92%
same,Population Pyknosed Nuclei (%),[7],30%
same,Population Tubulin-Different-Phenotype (%),[7],97%
same,Total Cell Count,[7],204
same,Population Apoptotic (%),[8],76%
same,Population Fragmented Nuclei (%),[8],11%
same,Population Healthy Nuclei (%),[8],63%
same,Population Hoechst High Intensity Objects (%),[8],8%
same,Population Membrane Permeable-Phenotype (%),[8],30%
same,Population Mitochondria Different-Phenotype (%),[8],93%
same,Population Mitotic Cells (%),[8],23%
same,Population Normal (%),[8],91%
same,Population Pyknosed Nuclei (%),[8],25%
same,Population Tubulin-Different-Phenotype (%),[8],66%
same,Total Cell Count,[8],44
same,Population Apoptotic (%),[9],42%
same,Population Fragmented Nuclei (%),[9],7%
same,Population Healthy Nuclei (%),[9],77%
same,Population Membrane Permeable-Phenotype (%),[9],4%
same,Population Mitochondria Different-Phenotype (%),[9],5%
same,Population Mitotic Cells (%),[9],57%
same,Population Pyknosed Nuclei (%),[9],14%
same,Population Tubulin-Different-Phenotype (%),[9],8%
same,Total Cell Count,[9],182
same,Population Apoptotic (%),[10],60%
same,Population Fragmented Nuclei (%),[10],5%
same,Population Healthy Nuclei (%),[10],76%
same,Population Hoechst High Intensity Objects (%),[10],3%
same,Population Membrane Permeable-Phenotype (%),[10],9%
same,Population Mitochondria Different-Phenotype (%),[10],16%
same,Population Mitotic Cells (%),[10],40%
same,Population Normal (%),[10],96%
same,Population Pyknosed Nuclei (%),[10],18%
same,Population Tubulin-Different-Phenotype (%),[10],11%
same,Total Cell Count,[10],88
same,Population Apoptotic (%),[11],84%
same,Population Fragmented Nuclei (%),[11],21%
same,Population Healthy Nuclei (%),[11],42%
same,Population Hoechst High Intensity Objects (%),[11],7%
same,Population Membrane Permeable-Phenotype (%),[11],18%
same,Population Mitotic Cells (%),[11],15%
same,Population Normal (%),[11],92%
same,Population Pyknosed Nuclei (%),[11],35%
same,Population Tubulin-Different-Phenotype (%),[11],82%
same,Total Cell Count,[11],297
same,Population Apoptotic (%),[12],63%
same,Population Fragmented Nuclei (%),[12],11%
same,Population Healthy Nuclei (%),[12],46%
same,Population Hoechst High Intensity Objects (%),[12],19%
same,Population Membrane Permeable-Phenotype (%),[12],33%
same,Population Mitochondria Different-Phenotype (%),[12],90%
same,Population Mitotic Cells (%),[12],36%
same,Population Normal (%),[12],80%
same,Population Pyknosed Nuclei (%),[12],42%
same,Population Tubulin-Different-Phenotype (%),[12],61%
same,Total Cell Count,[12],57
CCOc1cc(C(=O)N2CCC(N3CCN(C)CC3)CC2)ccc1Nc1ncc2c(n1)N(C1CCCC1)c1ccccc1C(=O)N2C,Population Apoptotic (%),[1],73%
same,Population Fragmented Nuclei (%),[1],14%
same,Population Healthy Nuclei (%),[1],70%
same,Population Hoechst High Intensity Objects (%),[1],6%
same,Population Membrane Permeable-Phenotype (%),[1],8%
same,Population Mitochondria Different-Phenotype (%),[1],75%
same,Population Mitotic Cells (%),[1],26%
same,Population Normal (%),[1],93%
same,Population Pyknosed Nuclei (%),[1],15%
same,Population Tubulin-Different-Phenotype (%),[1],69%
same,Total Cell Count,[1],153
same,Population Apoptotic (%),[2],75%
same,Population Fragmented Nuclei (%),[2],6%
same,Population Healthy Nuclei (%),[2],80%
same,Population Hoechst High Intensity Objects (%),[2],10%
same,Population Membrane Permeable-Phenotype (%),[2],4%
same,Population Mitochondria Different-Phenotype (%),[2],76%
same,Population Mitotic Cells (%),[2],25%
same,Population Normal (%),[2],89%
same,Population Pyknosed Nuclei (%),[2],12%
same,Population Tubulin-Different-Phenotype (%),[2],48%
same,Total Cell Count,[2],67
same,Population Apoptotic (%),[3],83%
same,Population Fragmented Nuclei (%),[3],19%
same,Population Healthy Nuclei (%),[3],48%
same,Population Hoechst High Intensity Objects (%),[3],7%
same,Population Membrane Permeable-Phenotype (%),[3],95%
same,Population Mitochondria Different-Phenotype (%),[3],97%
same,Population Mitotic Cells (%),[3],16%
same,Population Normal (%),[3],92%
same,Population Pyknosed Nuclei (%),[3],32%
same,Population Tubulin-Different-Phenotype (%),[3],100%
same,Total Cell Count,[3],181
same,Population Apoptotic (%),[4],92%
same,Population Fragmented Nuclei (%),[4],21%
same,Population Healthy Nuclei (%),[4],50%
same,Population Hoechst High Intensity Objects (%),[4],6%
same,Population Membrane Permeable-Phenotype (%),[4],93%
same,Population Mitotic Cells (%),[4],7%
same,Population Normal (%),[4],93%
same,Population Pyknosed Nuclei (%),[4],27%
same,Total Cell Count,[4],69
same,Population Apoptotic (%),[5],50%
same,Population Healthy Nuclei (%),[5],61%
same,Population Hoechst High Intensity Objects (%),[5],4%
same,Population Membrane Permeable-Phenotype (%),[5],2%
same,Population Mitochondria Different-Phenotype (%),[5],64%
same,Population Mitotic Cells (%),[5],50%
same,Population Normal (%),[5],95%
same,Population Pyknosed Nuclei (%),[5],22%
same,Population Tubulin-Different-Phenotype (%),[5],17%
same,Total Cell Count,[5],142
same,Population Apoptotic (%),[6],22%
same,Population Fragmented Nuclei (%),[6],16%
same,Population Healthy Nuclei (%),[6],72%
same,Population Hoechst High Intensity Objects (%),[6],5%
same,Population Membrane Permeable-Phenotype (%),[6],5%
same,Population Mitochondria Different-Phenotype (%),[6],65%
same,Population Mitotic Cells (%),[6],77%
same,Population Normal (%),[6],94%
same,Population Pyknosed Nuclei (%),[6],11%
same,Population Tubulin-Different-Phenotype (%),[6],27%
same,Total Cell Count,[6],71
same,Population Apoptotic (%),[7],92%
same,Population Fragmented Nuclei (%),[7],23%
same,Population Healthy Nuclei (%),[7],17%
same,Population Hoechst High Intensity Objects (%),[7],7%
same,Population Membrane Permeable-Phenotype (%),[7],93%
same,Population Mitochondria Different-Phenotype (%),[7],100%
same,Population Mitotic Cells (%),[7],7%
same,Population Normal (%),[7],92%
same,Total Cell Count,[7],215
same,Population Apoptotic (%),[8],88%
same,Population Fragmented Nuclei (%),[8],10%
same,Population Healthy Nuclei (%),[8],30%
same,Population Hoechst High Intensity Objects (%),[8],11%
same,Population Membrane Permeable-Phenotype (%),[8],100%
same,Population Mitochondria Different-Phenotype (%),[8],96%
same,Population Mitotic Cells (%),[8],11%
same,Population Normal (%),[8],88%
same,Population Pyknosed Nuclei (%),[8],59%
same,Population Tubulin-Different-Phenotype (%),[8],100%
same,Total Cell Count,[8],85
same,Population Apoptotic (%),[9],53%
same,Population Fragmented Nuclei (%),[9],15%
same,Population Healthy Nuclei (%),[9],64%
same,Population Hoechst High Intensity Objects (%),[9],3%
same,Population Membrane Permeable-Phenotype (%),[9],1%
same,Population Mitochondria Different-Phenotype (%),[9],28%
same,Population Mitotic Cells (%),[9],46%
same,Population Normal (%),[9],96%
same,Population Pyknosed Nuclei (%),[9],19%
same,Population Tubulin-Different-Phenotype (%),[9],9%
same,Total Cell Count,[9],151
same,Population Apoptotic (%),[10],42%
same,Population Fragmented Nuclei (%),[10],13%
same,Population Healthy Nuclei (%),[10],72%
same,Population Hoechst High Intensity Objects (%),[10],5%
same,Population Membrane Permeable-Phenotype (%),[10],12%
same,Population Mitochondria Different-Phenotype (%),[10],40%
same,Population Mitotic Cells (%),[10],57%
same,Population Normal (%),[10],94%
same,Population Pyknosed Nuclei (%),[10],14%
same,Population Tubulin-Different-Phenotype (%),[10],25%
same,Total Cell Count,[10],81
same,Population Apoptotic (%),[11],93%
same,Population Fragmented Nuclei (%),[11],34%
same,Population Healthy Nuclei (%),[11],1%
same,Population Hoechst High Intensity Objects (%),[11],14%
same,Population Membrane Permeable-Phenotype (%),[11],100%
same,Population Mitochondria Different-Phenotype (%),[11],100%
same,Population Mitotic Cells (%),[11],6%
same,Population Normal (%),[11],85%
same,Population Pyknosed Nuclei (%),[11],63%
same,Population Tubulin-Different-Phenotype (%),[11],100%
same,Total Cell Count,[11],281
same,Population Apoptotic (%),[12],100%
same,Population Fragmented Nuclei (%),[12],16%
same,Population Healthy Nuclei (%),[12],20%
same,Population Hoechst High Intensity Objects (%),[12],18%
same,Population Membrane Permeable-Phenotype (%),[12],93%
same,Population Mitochondria Different-Phenotype (%),[12],86%
same,Population Mitotic Cells (%),[12],0%
same,Population Normal (%),[12],81%
same,Population Pyknosed Nuclei (%),[12],62%
same,Population Tubulin-Different-Phenotype (%),[12],93%
same,Total Cell Count,[12],103
